Like-named read-outs stand apart in the source and are kept apart here.
Key:
[1] = test system: MDA-MB-231 cells; experiment: Cell viability study; type: cell-based, human
In short: (§1)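 Cells were maintained in high-glucose GlutaMax DMEM with 10% heat-inactivated FBS. They were seeded at 20,000/well, left overnight in 5% FBS medium, then dosed in 1:9 DMSO/acetone against vehicle controls, redosed every 24 h for the 48 h and 72 h runs. Resazurin (0.02% in PBS) was added for 2-3 h, read at ex 560/em 590 nm. IC50 came from nonlinear regression of log concentration versus % control.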

[2] = biological target: σ1 receptor (Cavia porcellus, UniProt Q60492); experiment: Radioligand binding assay at sigma-1 receptor
Sequence of σ1 receptor (Q60492 whole entry): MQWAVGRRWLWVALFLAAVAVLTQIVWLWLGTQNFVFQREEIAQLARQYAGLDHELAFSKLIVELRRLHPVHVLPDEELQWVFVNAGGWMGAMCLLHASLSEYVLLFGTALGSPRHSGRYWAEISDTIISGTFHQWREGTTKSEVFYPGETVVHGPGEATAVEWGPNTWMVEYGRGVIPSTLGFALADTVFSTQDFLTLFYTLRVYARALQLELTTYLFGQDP

[3] = biological target: T1, σ2 receptor (Rattus norvegicus, UniProt Q5U3Y7); experiment: Radioligand binding assay at sigma-2 receptor; details: for fold lower affinity at the σ2 receptor than compound 3: vs compound 3
T1 sequence (Q5U3Y7 1-176): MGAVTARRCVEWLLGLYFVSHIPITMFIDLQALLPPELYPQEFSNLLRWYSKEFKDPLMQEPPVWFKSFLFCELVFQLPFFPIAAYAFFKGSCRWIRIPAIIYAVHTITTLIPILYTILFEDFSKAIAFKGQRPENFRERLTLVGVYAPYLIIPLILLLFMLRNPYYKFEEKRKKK

[4] = test system: Panc-1 cells; experiment: Cell viability study; type: cell-based, human
In short: as §1

[5] = biological target: T1, σ2 receptor; details: previously reported; cited from earlier work

With `N.N.[Cl][Pt][Cl]` [Cisplatin] the IC50 ([1]; read-out: IC50 (48 h), cell viability, MDA-MB-231, 48 h treatment) was 50 ± 9.8 µM and the IC50 ([1]; read-out: IC50 (72 h), cell viability, MDA-MB-231, 72 h treatment) was 64.2 ± 4.3 µM.

For `O=C1c2ccc(F)cc2CC1CCN1CCCN(c2ccc(Cl)cc2)CC1` (stereo not shown) [Compound 3], the “fold lower affinity for the σ1 receptor compared to compound 1” value ([2]; vs compound 1) was “more than 2 fold” and the “fold higher affinity for σ2 receptor compared to compound 1” value ([3]; vs compound 1) was “greater than 9 fold”.

For `O=C1c2ccccc2CC1CCN1CCCN(c2ccc(Cl)cc2)CC1` (stereo not shown) [Compound 4, 2-(2-(4-(4-chlorophenyl)-1,4-diazepan-1-yl)ethyl)-2,3-dihydro-1H-inden-1-one], the “fold higher affinity than compound 3 at the σ1 receptor” value ([2]; vs compound 3) was 3 fold and the “fold lower affinity at the σ2 receptor than compound 3” value [3] was “over 7 fold”.

For `O=C(CCCN1CCCN(c2ccc(Cl)cc2)CC1)c1ccc(F)cc1` [Compound 1, 4-(4-(4-chlorophenyl)-1,4-diazepan-1-yl)-1-(4-fluorophenyl)butan-1-one], the “IC50, cell viability” value [4] is given as “sub-micromolar” and the “Ki(σ1)/Ki(σ2)” value [5] is given as 4.3.

With `O/N=C(\CCCN1CCCN(c2ccc(Cl)cc2)CC1)c1ccc(F)cc1` [Compound 12, 4-(4-(4-chlorophenyl)-1,4-diazepan-1-yl)-1-(4-fluorophenyl)butan-1-one oxime] the “IC50, cell viability” value [4] was “sub-micromolar”.

With `O=C1c2ccc(Cl)cc2CC1CCN1CCCN(c2ccc(Cl)cc2)CC1` (stereo not shown) [Compound 8, 5-chloro-2-(2-(4-(4-chlorophenyl)-1,4-diazepan-1-yl)ethyl)-2,3-dihydro-1H-inden-1-one] the “fold lower affinity at the σ2 receptor than compound 3” value [3] was “over 31 fold”.

Reference: paper PMC6536312 (Bioorganic & medicinal chemistry, 2019)
